Bioassay records as filed in PubChem.
Compounds with a hit are over-represented: about 1.5% of the library has one in this group of screens.
EBI2 antag = EBI2 (human) antagonism | P32249 | EBI2 beta-arrestin recruitment, luminescence, 7a,25-OHC stimulated | inhibition, % at 5 µM | 360,000 tested, 0.81% active; in the data active means inhibition above about 38%;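 further: enzyme fragment complementation signal reports receptor beta-arrestin coupling in cells; 0% = agonist plus DMSO wells and 100% = wells without agonist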
Target sequence (P32249 whole entry, looked up, the tested form may be a part): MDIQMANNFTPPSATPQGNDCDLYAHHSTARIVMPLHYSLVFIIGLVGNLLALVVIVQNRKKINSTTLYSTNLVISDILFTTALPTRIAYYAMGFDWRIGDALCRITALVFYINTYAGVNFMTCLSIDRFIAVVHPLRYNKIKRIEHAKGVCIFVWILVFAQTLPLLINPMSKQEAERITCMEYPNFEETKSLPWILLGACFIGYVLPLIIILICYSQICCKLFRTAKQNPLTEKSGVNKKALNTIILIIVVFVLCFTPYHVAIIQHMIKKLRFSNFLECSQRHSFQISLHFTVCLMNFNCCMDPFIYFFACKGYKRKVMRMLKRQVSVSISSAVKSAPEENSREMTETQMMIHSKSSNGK
CCR6 antagonist = blocks CCL20-driven beta-arrestin recruitment at human CCR6; P51684; CHO-K1 CCR6 PathHunter beta-arrestin, luminescence, CCL20-stimulated; inhibition, % at 20 µM; 340,000 tested, 0.49% active; AID 493098;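 active means compounds whose inhibition of the agonist-driven luminescence signal at 20 µM reaches about 50%, limit read from the data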;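 further: cells stimulated with CCL20 at 14 nM final; plate controls were DMSO with CCL20 for no effect and DMSO without agonist for full effect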
APJ antagonist = blocks the human apelin receptor APJ. 330,000 tested, 0.32% active. P35414. inhibition, % at 20 µM. CHO-K1 APJ beta-arrestin complementation, luminescence;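 active means inhibition above about 40% at 20 µM, limit read from the data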;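 further: cells challenged with 10 nM apelin-13 agonist together with compound; plate controls were apelin-13 plus DMSO wells for no effect and DMSO wells lacking apelin-13 for full effect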
CXCR6 inh = CXCR6 (human) receptor inhibition. O00574. inhibition, % at 20 µM. 360,000 tested, 0.36% active. AID 602244. CHO-K1 PathHunter CXCR6 beta-arrestin, luminescence; in the data active means inhibition above about 34%, passing the limit was not always enough;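 further: antagonist mode with CXCL16 agonist at 10 nM final; 0% = 10 nM CXCL16 with DMSO and 100% = unstimulated wells without agonist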
APJ ag = activates the human apelin receptor APJ | P35414 | CHO-K1 APJ PathHunter beta-arrestin, luminescence; 0% DMSO wells, 100% apelin | activation, % at 20 µM | 330,000 tested, 0.11% active | AID 2520;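 active means activation more than six SD over the plate average, tested at 20 µM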;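 further: 0% = DMSO alone and 100% = apelin-13 at 10 nM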
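Incubation: overnight seeding, 90 min compound at 25 °C, 1 h detection; test system: PathHunter CHO-K1 APJ (AGTRL-1) beta-arrestin reporter cells; amount: 1000 cells/well; doses: one dose, 20 µM compound, 1% DMSO; measured by: beta-gal luminescence; measure: agonist-driven arrestin binding to APJ; benchmarks: negative DMSO alone, positive Apelin-13 at 10 nM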
EBI2 antag conf = confirmation of human EBI2 receptor antagonists | inhibition, % at 5 µM | EBI2 beta-arrestin luminescence, 7a,25-OHC antagonism | shares compounds with EBI2 antag | 2,400 tested, 29% active | AID 651997;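 active means inhibition of at least 50%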
EBI2 agonist = EBI2 agonism counter-screen; shares compounds with EBI2 antag; EBI2-expressing cells, agonist mode, luminescence, 60 min; 0% vehicle, 100% 7α,25-dihydroxycholesterol control; activation, % at 5 µM; 2,400 tested, under 10 active;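 active means activation of at least 50%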
bGal cs = inhibits E. coli beta-galactosidase, counter-screen for EBI2 antagonists; purified beta-galactosidase, luminescent Galacton Star, 15 min; 2,400 tested, 1% active; shares compounds with EBI2 antag; inhibition, % at 5 µM;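 active means replicate-average signal at least 3 plate SD below neutral wells, shown as high inhibition, flagging enzyme-inhibiting false positives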;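 further: 0% = DMSO wells with enzyme and 100% = wells lacking enzyme; higher means stronger loss of beta-gal luminescence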
* = called active by the depositor.

CCOc1ccc(/C=N/NC(=S)NC2CC3CC2C2C=CCC32)cc1 (centres undefined) was read as EBI2 antag 36, CCR6 antagonist 11, APJ antagonist 15, CXCR6 inh 6 and APJ ag -1.
`CCc1nc2c(OCc3ccccc3)cccn2c1N(Cc1ccccc1)C(C)=O` gave EBI2 antag -3 and CXCR6 inh -2.
`Cc1ccccc1CSCCNC(=O)COc1ccc(Cl)cc1` gave EBI2 antag 55*, CCR6 antagonist 19, APJ antagonist -12, CXCR6 inh 6, APJ ag -1, EBI2 antag conf 45, EBI2 agonist 1 and bGal cs -1.
For Cc1ccc(S(=O)(=O)NCCC(=O)NNC(=O)COc2ccc(Br)cc2)cc1C the results were EBI2 antag 63*, CCR6 antagonist 13, APJ antagonist 0, CXCR6 inh 2, APJ ag 1, EBI2 antag conf 25, EBI2 agonist -1 and bGal cs -15.
CCCCOc1ccc(C(=O)N/C(=C/C=C/c2ccccc2)C(=O)NCCCO)cc1 was read as EBI2 antag 2, CCR6 antagonist 10, APJ antagonist 16, CXCR6 inh 2 and APJ ag -4.
Screening COc1cccc2sc(Nc3nc(-c4cc5ccccc5oc4=O)cs3)nc12 returned EBI2 antag 46*, CCR6 antagonist 24, CXCR6 inh 15, EBI2 antag conf 20, EBI2 agonist -1 and bGal cs -10.
For CC(C)(C)c1ccc(C(=O)NCc2ccc(Cl)cc2)cc1 the results were EBI2 antag 53*, CCR6 antagonist 5, APJ antagonist -4, CXCR6 inh 2, APJ ag -1, EBI2 antag conf 34, EBI2 agonist 1 and bGal cs 6.
COc1ccc2nc3n(c(=O)c2c1)-c1cc2ccccc2cc1C(=O)NC3Cc1ccccc1 (centres undefined) was read as EBI2 antag 41*, CXCR6 inh 5, EBI2 antag conf 33, EBI2 agonist -2 and bGal cs -7.
`Cc1ccc(NC(=O)N2CCC(C(=O)c3ccc(F)cc3)CC2)cc1` gave EBI2 antag 41, CCR6 antagonist 3, APJ antagonist 3, CXCR6 inh -2 and APJ ag 3.
For Cc1cccc(OCCOC(=O)C2CCN(S(=O)(=O)c3ccc(C)c(C)c3)CC2)c1 the results were EBI2 antag 22, CCR6 antagonist 26, APJ antagonist -13, CXCR6 inh 13 and APJ ag -1.
For CCOC(=O)C1CCN(C(=O)CSc2ccc(Cl)cc2)CC1 the results were EBI2 antag 77*, CCR6 antagonist -13, APJ antagonist 11, CXCR6 inh 7, APJ ag -3, EBI2 antag conf 47, EBI2 agonist 3 and bGal cs 7.
Cc1nc(N2CCN(Cc3ccc4c(c3)OCO4)CC2)c2cc(-c3ccccc3)sc2n1 was read as EBI2 antag 38*, CCR6 antagonist 14, APJ antagonist -11, CXCR6 inh 12, APJ ag -4, EBI2 antag conf 13, EBI2 agonist 1 and bGal cs 5.
C(=C\c1ccccc1)/CN1CCN(C(c2ccccc2)c2nnnn2Cc2ccccc2)CC1 (centres undefined) was read as EBI2 antag 47*, CXCR6 inh 5, EBI2 antag conf 37, EBI2 agonist -1 and bGal cs -18.
c1ccc(Cn2cnc3ccccc32)cc1 was read as EBI2 antag -4, CCR6 antagonist -10, APJ antagonist -22, CXCR6 inh -1 and APJ ag -5.
For COc1ccc(OCCN2CCC(C(=O)NC(c3ccc(F)cc3)c3ncccc3C)CC2)cc1 (centres undefined) the results were EBI2 antag 46*, CXCR6 inh -3, EBI2 antag conf 12, EBI2 agonist -1 and bGal cs -4.
`COc1ccc(CCN2CC(C(=O)N(C)Cc3ccc(C)o3)CCC2=O)cc1` (centres undefined) gave EBI2 antag 45*, CCR6 antagonist 10, APJ antagonist 9, CXCR6 inh 1, APJ ag -3, EBI2 antag conf 32, EBI2 agonist 1 and bGal cs 0.
For Cc1ccc(OCCCC(=O)N2CCN(S(=O)(=O)c3cccc(F)c3)CC2)cc1 the results were EBI2 antag 53*, CCR6 antagonist 15, APJ antagonist -60, CXCR6 inh 6, APJ ag -6, EBI2 antag conf 13, EBI2 agonist -1 and bGal cs -14.
`O=C(c1ccc(Br)cc1)N1CCC(C(=O)N2CCN(c3ccccc3)CC2)CC1` gave EBI2 antag 79*, CCR6 antagonist 25, APJ antagonist 10, CXCR6 inh -8, APJ ag -2, EBI2 antag conf 39, EBI2 agonist 0 and bGal cs -11.
COc1cc(/C=c2\sc3n(c2=O)C(c2ccccc2)C(c2ccccc2)=NN=3)ccc1O (centres undefined) was read as EBI2 antag 49*, CCR6 antagonist 41, APJ antagonist 21, CXCR6 inh 35, APJ ag -5, EBI2 antag conf 43, EBI2 agonist -1 and bGal cs 10.
`CCN(CC)S(=O)(=O)c1cccc(C(=O)NCC2(N3CCOCC3)CCCCC2)c1` gave EBI2 antag -3, CCR6 antagonist 15, APJ antagonist 13, CXCR6 inh 2 and APJ ag -6.
Screening CCC(=NCCc1c(C)[nH]c2ccc(OC(F)(F)F)cc12)C1=C(O)CC(c2ccccc2)CC1=O (centres undefined) returned EBI2 antag 39, CCR6 antagonist 14, APJ antagonist -29, CXCR6 inh 16 and APJ ag -1.
`COc1ccc(CCN2CC(C(=O)N(C)Cc3ccccn3)CCC2=O)cc1` (centres undefined) gave EBI2 antag 9 and CXCR6 inh -5.
`C=CCC1(CC=C)CCCN1C(=O)C1CCC(=O)N(CCc2ccc(OC)cc2)C1` (centres undefined) gave EBI2 antag 57*, CCR6 antagonist 15, APJ antagonist -20, CXCR6 inh 3, APJ ag -1, EBI2 antag conf 40, EBI2 agonist 0 and bGal cs 7.
For CC(C)CCNC(=O)/C=C/c1ccc(Br)cc1 the results were EBI2 antag 47*, CCR6 antagonist 16, APJ antagonist 12, CXCR6 inh -3, APJ ag -1, EBI2 antag conf 50, EBI2 agonist -1 and bGal cs -22.
